Consider 2 compounds from ChEMBL document CHEMBL4699393, “Meridianin D analogues possess antibiofilm activity against Mycobacterium smegmatis” (RSC Med Chem, 2020).

Structures are written as SMILES. Values after ≈ are worked out from the molar mass of the structure shown.

Series [1] has as its system Mycolicibacterium smegmatis. The series is described as follows: Potentiation of Cefotaxime-induced antibacterial activity against Mycobacterium smegmatis mc2 155 ATCC 700084 assessed as Cefotaxime MIC at 30 uM incubated for 48 hrs by alamarblue dye based broth microdilution method (reference value: 128 ug/ml). It is filed as functional. In short, it runs like this: (§1)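 Inoculum from 48 h cultures set to 5 x 10^5 CFU/mL in 7H9 + ADC and pre-dosed with compound from DMSO stock at fixed concentration. β-lactam two-fold serially diluted from top concentration, with an antibiotic-only control series. Stationary 37 °C for 48 h, then alamarBlue for 8 h. MIC is the lowest blue (non-viable) well. Fold reduction is relative to the antibiotic-only MIC. Duplicates, at least two repeats.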

For series [2], the system named is Mycolicibacterium smegmatis. Briefly: Antibiofilm activity against Mycobacterium smegmatis mc2 155 ATCC 700084 assessed as dispersion of preformed biofilms measured after 24 hrs by crystal violet reporter assay. It counts as functional, organism-based. To be noted: MC2 155 ATCC 700084, 24 h. The gist of the method: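 Cultures (48 h) diluted to 0.01 in M9 minimal salts with glucose, MgSO4 and CaCl2 in PVC plates. Biofilm grown stationary at 37 °C for 48 h, washed, then fresh medium with compound added for 24 h at 37 °C. Stained with 0.1% crystal violet 30 min, solubilised in 95% ethanol, OD540 read. Media blanks subtracted. Dispersion calculated against untreated biofilm wells. At least three repeats.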

Series [3] in a line: Hemolytic activity in sheep RBC assessed as hemolysis at 500 uM measured after 1 hr by UV spectrometer analysis. Conditions: sheep red blood cells (erythrocytes), read-out: Activity. It is filed as ADME, cell-based, Ovis aries, Erythrocyte. In short, it runs like this:
(§2)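 Mechanically defibrinated sheep blood was centrifuged, and the cells were washed and resuspended in PBS three times, then diluted 10-fold. Compound was added from DMSO stock. Controls were 1% Triton X (100% lysis) and PBS (zero lysis). Samples were incubated 1 h at 37 °C with shaking at 200 rpm, then centrifuged. Supernatant was diluted 40-fold in distilled water and read at A540. Run in duplicate, repeated at least twice.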

For series [4], the system named is Mycolicibacterium smegmatis. Briefly: Potentiation of Ampicillin-induced antibacterial activity against Mycobacterium smegmatis mc2 155 ATCC 700084 assessed as Ampicillin MIC at 30 uM incubated for 48 hrs by alamarblue dye based broth microdilution method (reference value: 128 ug/ml). It is filed as functional. In short, it runs like this: as §1
Series [5] concerns Mycolicibacterium smegmatis. Briefly: Potentiation of Cefoxitin-induced antibacterial activity against Mycobacterium smegmatis mc2 155 ATCC 700084 assessed as Cefoxitin MIC at 30 uM incubated for 48 hrs by alamarblue dye based broth microdilution method (reference value: 16 ug/ml). It counts as functional. The gist of the method:
as §1

Series [6] concerns Mycolicibacterium smegmatis. Briefly: Potentiation of Cefotaxime-induced antibacterial activity against Mycobacterium smegmatis mc2 155 ATCC 700084 assessed as fold reduction in Cefotaxime MIC at 30 uM incubated for 48 hrs by alamarblue dye based broth microdilution method. It counts as functional. The gist of the method: as §1
Series [7] has as its system Mycolicibacterium smegmatis. The series is described as follows: Potentiation of Ceftazidime-induced antibacterial activity against Mycobacterium smegmatis mc2 155 ATCC 700084 assessed as fold reduction in Ceftazidime MIC at 30 uM incubated for 48 hrs by alamarblue dye based broth microdilution method. It counts as functional. The gist of the method:
as §1

The test system of series [8] is Mycolicibacterium smegmatis. Briefly: Potentiation of Oxacillin-induced antibacterial activity against Mycobacterium smegmatis mc2 155 ATCC 700084 assessed as Oxacillin MIC at 30 uM incubated for 48 hrs by alamarblue dye based broth microdilution method (Rvb =512 ug/ml). It is filed as functional. The gist of the method: as §1
Series [9] has as its system Mycolicibacterium smegmatis. Briefly: Potentiation of Ceftazidime-induced antibacterial activity against Mycobacterium smegmatis mc2 155 ATCC 700084 assessed as Ceftazidime MIC at 30 uM incubated for 48 hrs by alamarblue dye based broth microdilution method (reference value: 512 ug/ml). It is filed as functional. The gist of the method: as §1
For series [10], the system named is Mycolicibacterium smegmatis. The series is described as follows: Potentiation of oxacillin-induced antibacterial activity against Mycobacterium smegmatis mc2 155 ATCC 700084 assessed as fold reduction in oxacillin MIC at 30 uM incubated for 48 hrs by alamarblue dye based broth microdilution method. It is filed as functional. In short, it runs like this:
as §1

Series [11] deals with Mycolicibacterium smegmatis. Briefly: Antibacterial activity against Mycobacterium smegmatis mc2 155 ATCC 700084 assessed as inhibition of bacterial growth incubated for 48 hrs by alamarblue dye based broth microdilution method. It is filed as functional. The gist of the method:
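Inoculum from 48 h cultures set to 5 x 10^5 CFU/mL in 7H9 + ADC. Compound in DMSO two-fold serially diluted from 200 µM top concentration. Stationary 37 °C for 48 h, then alamarBlue for 8 h at 37 °C. MIC is the lowest concentration with no viable bacteria (blue, not pink). Duplicate wells, at least two independent repeats.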

In series [12] the test system is Mycolicibacterium smegmatis. The series is described as follows: Antibiofilm activity against Mycobacterium smegmatis mc2 155 ATCC 700084 assessed as inhibition of biofilm formation measured after 24 hrs by crystal violet reporter assay. It is filed as functional, organism-based. To be noted: MC2 155 ATCC 700084, 24 h.
Series [13] can be described thus: Hemolytic activity in sheep RBC assessed as hemolysis at 200 uM measured after 1 hr by UV spectrometer analysis. Conditions: sheep red blood cells (erythrocytes), read-out: Activity. It counts as ADME, cell-based, Ovis aries, Erythrocyte. The gist of the method:
as §2

In series [14] the test system is Mycolicibacterium smegmatis. The series is described as follows: Potentiation of Cefoxitin-induced antibacterial activity against Mycobacterium smegmatis mc2 155 ATCC 700084 assessed as fold reduction in Cefoxitin MIC at 30 uM incubated for 48 hrs by alamarblue dye based broth microdilution method. It is filed as functional. The gist of the method:
as §1

In series [15] the test system is Mycolicibacterium smegmatis. The series is described as follows: Potentiation of Ampicillin-induced antibacterial activity against Mycobacterium smegmatis mc2 155 ATCC 700084 assessed as fold reduction in Ampicillin MIC at 30 uM incubated for 48 hrs by alamarblue dye based broth microdilution method. It is filed as functional. The gist of the method: as §1
Series [16] concerns Mycolicibacterium smegmatis. Briefly: Potentiation of Cefoxitin-induced antibacterial activity against Mycobacterium smegmatis mc2 155 ATCC 700084 assessed as fold reduction in Cefoxitin MIC at 60 uM incubated for 48 hrs by alamarblue dye based broth microdilution method. It counts as functional. In short, it runs like this: as §1
The test system of series [17] is Mycolicibacterium smegmatis. Briefly: Potentiation of Cefoxitin-induced antibacterial activity against Mycobacterium smegmatis mc2 155 ATCC 700084 assessed as Cefoxitin MIC at 60 uM incubated for 48 hrs by alamarblue dye based broth microdilution method (reference value: 16 ug/ml). It counts as functional. The gist of the method:
as §1

For series [18], the system named is Mycolicibacterium smegmatis. Briefly: Potentiation of Ceftazidime-induced antibacterial activity against Mycobacterium smegmatis mc2 155 ATCC 700084 assessed as Ceftazidime MIC at 60 uM incubated for 48 hrs by alamarblue dye based broth microdilution method (reference value: 512 ug/ml). It counts as functional. In short, it runs like this:
as §1

Series [19] relates to Mycolicibacterium smegmatis. The series is described as follows: Potentiation of Ceftazidime-induced antibacterial activity against Mycobacterium smegmatis mc2 155 ATCC 700084 assessed as fold reduction in Ceftazidime MIC at 60 uM incubated for 48 hrs by alamarblue dye based broth microdilution method. It is filed as functional. In short, it runs like this: as §1
Series [20] relates to Mycolicibacterium smegmatis. Briefly: Potentiation of Ampicillin-induced antibacterial activity against Mycobacterium smegmatis mc2 155 ATCC 700084 assessed as fold reduction in Ampicillin MIC at 60 uM incubated for 48 hrs by alamarblue dye based broth microdilution method. It is filed as functional. In short, it runs like this:
as §1

Series [21] relates to Mycolicibacterium smegmatis. Briefly: Potentiation of Cefotaxime-induced antibacterial activity against Mycobacterium smegmatis mc2 155 ATCC 700084 assessed as Cefotaxime MIC at 60 uM incubated for 48 hrs by alamarblue dye based broth microdilution method (reference value: 128 ug/ml). It counts as functional. The gist of the method: as §1
In series [22] the test system is Mycolicibacterium smegmatis. The series is described as follows: Potentiation of oxacillin-induced antibacterial activity against Mycobacterium smegmatis mc2 155 ATCC 700084 assessed as fold reduction in oxacillin MIC at 60 uM incubated for 48 hrs by alamarblue dye based broth microdilution method. It is filed as functional. The gist of the method: as §1
The test system of series [23] is Mycolicibacterium smegmatis. Briefly: Potentiation of Cefotaxime-induced antibacterial activity against Mycobacterium smegmatis mc2 155 ATCC 700084 assessed as fold reduction in Cefotaxime MIC at 60 uM incubated for 48 hrs by alamarblue dye based broth microdilution method. It counts as functional. The gist of the method: as §1
The subject of series [24] is Mycolicibacterium smegmatis. The series is described as follows: Potentiation of Ampicillin-induced antibacterial activity against Mycobacterium smegmatis mc2 155 ATCC 700084 assessed as Ampicillin MIC at 60 uM incubated for 48 hrs by alamarblue dye based broth microdilution method (reference value: 128 ug/ml). It counts as functional. In short, it runs like this: as §1

In series [25] the test system is Mycolicibacterium smegmatis. Briefly: Potentiation of Oxacillin-induced antibacterial activity against Mycobacterium smegmatis mc2 155 ATCC 700084 assessed as Oxacillin MIC at 60 uM incubated for 48 hrs by alamarblue dye based broth microdilution method (Rvb =512 ug/ml). It counts as functional. In short, it runs like this: as §1

With `Nc1nc(-c2c[nH]c3cc(Br)ccc23)c[nH]1`, the MIC in series [1] was determined as 128 µg/mL; in series [4], 128 µg/mL; in series [5] it was 16 µg/mL; in series [8], 512 µg/mL; in [9], 128 µg/mL; in [11], 100 µM (≈ 27.7 µg/mL). The concentration for a half-maximal effect (EC50) in [2] came out at 27.9 µM. Moreover, the hemolysis at 1 h, 500 µM in series [3] was 14%. Also, the “fold change (FC)” value is given as 0 in series [6]; 4 in [7]; 0 in [10]; 0 in series [14]; 0 in series [15]. The IC50 in series [12] amounted to 7.5 µM. In addition, the hemolysis at 1 h, 200 µM in series [13] is 7%.
On to `Brc1ccc2[nH]cc(-c3ccnc(NCc4ccccc4)n3)c2c1`, for which the “fold change (FC)” value is 0 in series [16]; 0 in series [19]; 2 in series [20]; 2 in series [22]; 2 in [23]. Further, the MIC was 16 µg/mL in [17]; 512 µg/mL in series [18]; 64 µg/mL in [21]; 64 µg/mL in series [24]; 256 µg/mL in [25]; no less than 200 µM in [11]. The EC50 in [2] amounted to 28.3 µM. The hemolysis at 1 h, 500 µM in [3] turned out to be 32%. Also, in [12], the half-inhibitory concentration (IC50) turned out to be 6.9 µM. In addition, the hemolysis at 1 h, 200 µM in series [13] was determined as 9%.
